≈ marks a conversion by molar mass, not a printed value. Calls of active or inactive are those of the source. No cut-off for these calls is given here.
What was measured:
Plasmodium falciparum = test: Antimalarial activity against chloroquine-sensitive Plasmodium falciparum 3D7; format: functional, organism-based
[1] = Selectivity index, ratio of CC50 for african green monkey (Cercopithecus aethiops) Vero cells to IC50 for chloroquine-sensitive Plasmodium falciparum 3D7; format: functional
[2] = tested on: Plasmodium yoelii nigeriensis; test: Antimalarial activity against multidrug-resistant Plasmodium yoelii nigeriensis infected Swiss mice (Mus musculus) assessed as suppression in parasitaemia at 100 mg/kg, perorally for 4 days measured on day 4; format: functional; conditions: 96 h, route oral
Outline: (§1)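 Swiss mice infected on day 0 with P. yoelii nigeriensis MDR (N67, chloroquine-resistant) parasitized cells. Groups of five mice received the test compound orally as an aqueous suspension at 50 or 100 mg/kg from day 0 to 4; five controls received vehicle only. Parasitaemia was read from tail-vein thin blood smears on days 4, 7, 14, 21 and 28, or until death.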

[3] = tested on: Plasmodium yoelii nigeriensis; test: Antimalarial activity against multidrug-resistant Plasmodium yoelii nigeriensis infected Swiss mice (Mus musculus) assessed as suppression in parasitaemia at 100 mg/kg, perorally for 4 days measured on day 7; format: functional; conditions: route oral; outline: as §1
[4] = tested on: Plasmodium yoelii nigeriensis; test: Antimalarial activity against multidrug-resistant Plasmodium yoelii nigeriensis infected Swiss mice (Mus musculus) assessed as survival at 100 mg/kg, perorally for 4 days measured on day 7; format: functional, organism-based; parameters: dose 100 mg/kg; outline: as §1
[5] = tested on: Plasmodium yoelii nigeriensis; test: Antimalarial activity against multidrug-resistant Plasmodium yoelii nigeriensis infected Swiss mice (Mus musculus) assessed as survival at 100 mg/kg, perorally for 4 days measured on day 28; format: functional; conditions: route oral; outline: as §1

SMILES	MIC (Plasmodium falciparum) [µg/mL]	IC50 (Plasmodium falciparum) [µg/mL]	Ratio CC50/IC50 [1]	also measured
S=C(Nc1ccc(Cl)cc1)Nc1ccc2ncnc(Nc3cccc(Cl)c3)c2c1	10 (≈ 22.7 µM)	–	–	–
COc1cccc(Nc2ncnc3ccc(NC(=S)Nc4cccc(Cl)c4)cc23)c1	2 (≈ 4.59 µM)	0.0115 (≈ 0.0264 µM)	1615.3	inhibition in vivo at 100 mg/kg [2]: 46.5%; inhibition in vivo at 100 mg/kg [3]: 28.4%
S=C(Nc1cccc(Cl)c1)Nc1ccc2ncnc(Nc3cccc(Cl)c3)c2c1	2 (≈ 4.54 µM)	0.0088 (≈ 0.02 µM)	556.3	inhibition in vivo at 100 mg/kg [2]: 77.2%; inhibition in vivo at 100 mg/kg [3]: 16.1%
S=C(Nc1ccc2ncnc(Nc3ccccc3)c2c1)Nc1cccc2ccccc12	2 (≈ 4.74 µM)	–	–	–
COc1ccc(Nc2ncnc3ccc(NC(=S)Nc4ccc(Br)cc4)cc23)cc1OC	2 (≈ 3.92 µM)	0.683 (≈ 1.34 µM)	85.7	–
FC(F)(F)c1cccc(Nc2ncnc3ccc(NC(=S)Nc4ccccc4)cc23)c1	2 (≈ 4.55 µM)	0.992 (≈ 2.26 µM)	69	–
S=C(Nc1ccc(Br)cc1)Nc1ccc2ncnc(Nc3cccc(Cl)c3)c2c1	2 (≈ 4.13 µM)	0.526 (≈ 1.09 µM)	1	–
S=C(Nc1ccccc1)Nc1ccc2ncnc(Nc3ccccc3)c2c1	2 (≈ 5.38 µM)	–	–	–
FC(F)(F)c1cccc(Nc2ncnc3ccc(NC(=S)Nc4ccc(Br)cc4)cc23)c1	2 (≈ 3.86 µM)	0.0392 (≈ 0.0756 µM)	67.1	inhibition in vivo at 100 mg/kg [2]: 9.78%; Activity [4]: inactive
FC(F)(F)c1cccc(Nc2ncnc3ccc(NC(=S)Nc4ccc(Cl)cc4)cc23)c1	10 (≈ 21.1 µM)	–	–	–
COc1ccc(Nc2ncnc3ccc(NC(=S)Nc4cccc5ccccc45)cc23)cc1OC	2 (≈ 4.15 µM)	0.207 (≈ 0.43 µM)	133.8	–
COc1ccc(Nc2ncnc3ccc(NC(=S)Nc4ccc(Cl)cc4)cc23)cc1OC	10 (≈ 21.5 µM)	–	–	–
S=C(Nc1ccc2ncnc(Nc3cccc(Cl)c3)c2c1)Nc1cccc2ccccc12	10 (≈ 21.9 µM)	–	–	–
COc1ccc(Nc2ncnc3ccc(NC(=S)Nc4cccc5ccccc45)cc23)cc1	10 (≈ 22.1 µM)	–	–	–
Fc1cccc(NC(=S)Nc2ccc3ncnc(Nc4cccc(Cl)c4)c3c2)c1	10 (≈ 23.6 µM)	–	–	inhibition in vivo at 100 mg/kg [2]: 85.7%; inhibition in vivo at 100 mg/kg [3]: 61.1%
N#Cc1cccc(NC(=S)Nc2ccc3ncnc(Nc4ccccc4)c3c2)c1	> 10	–	–	–
COc1ccc(Nc2ncnc3ccc(NC(=S)Nc4ccc(Br)cc4)cc23)cc1	2 (≈ 4.16 µM)	0.0502 (≈ 0.104 µM)	114.9	–
COc1ccc(Nc2ncnc3ccc(NC(=S)Nc4ccc(Cl)cc4)cc23)cc1	> 10	–	–	–
COc1cccc(Nc2ncnc3ccc(NC(=S)Nc4ccc(Br)cc4)cc23)c1	1 (≈ 2.08 µM)	0.106 (≈ 0.22 µM)	187	Activity [5]: 50%; inhibition in vivo at 100 mg/kg [2]: 100%; inhibition in vivo at 100 mg/kg [3]: 99.9%
COc1ccc(Nc2ncnc3ccc(NC(=S)Nc4cccc(C#N)c4)cc23)cc1OC	10 (≈ 21.9 µM)	–	–	–
COc1ccc(Nc2ncnc3ccc(NC(=S)Nc4cccc(Cl)c4)cc23)cc1OC	10 (≈ 21.5 µM)	–	–	–
S=C(Nc1ccc(Br)cc1)Nc1ccc2ncnc(Nc3ccccc3)c2c1	10 (≈ 22.2 µM)	–	–	–
FC(F)(F)c1cccc(Nc2ncnc3ccc(NC(=S)Nc4cccc5ccccc45)cc23)c1	10 (≈ 20.4 µM)	–	–	–
S=C(Nc1ccc(Cl)cc1)Nc1ccc2ncnc(Nc3ccccc3)c2c1	2 (≈ 4.93 µM)	–	–	–

Further lines, with some results ahead:

MIC (Plasmodium falciparum) [µg/mL]	IC50 (Plasmodium falciparum) [µg/mL]	SMILES	Ratio CC50/IC50 [1]	also measured
10 (≈ 21.1 µM)	–	FC(F)(F)c1cccc(Nc2ncnc3ccc(NC(=S)Nc4cccc(Cl)c4)cc23)c1	–	–
2 (≈ 4.45 µM)	0.385 (≈ 0.857 µM)	COc1ccc(Nc2ncnc3ccc(NC(=S)Nc4cccc(F)c4)cc23)cc1OC	63.7	–
> 10	–	COc1ccc(Nc2ncnc3ccc(NC(=S)Nc4cccc(Cl)c4)cc23)cc1	–	–
2 (≈ 4.77 µM)	0.0532 (≈ 0.127 µM)	COc1ccc(Nc2ncnc3ccc(NC(=S)Nc4cccc(F)c4)cc23)cc1	206.4	–
2 (≈ 5.14 µM)	0.792 (≈ 2.03 µM)	Fc1cccc(NC(=S)Nc2ccc3ncnc(Nc4ccccc4)c3c2)c1	70.3	–
2 (≈ 4.93 µM)	0.813 (≈ 2 µM)	S=C(Nc1cccc(Cl)c1)Nc1ccc2ncnc(Nc3ccccc3)c2c1	29	–
> 10	–	N#Cc1cccc(NC(=S)Nc2ccc3ncnc(Nc4cccc(Cl)c4)c3c2)c1	–	–
2 (≈ 4.98 µM)	0.243 (≈ 0.604 µM)	COc1ccc(Nc2ncnc3ccc(NC(=S)Nc4ccccc4)cc23)cc1	80.4	–
10 (≈ 22.9 µM)	–	COc1cccc(Nc2ncnc3ccc(NC(=S)Nc4ccc(Cl)cc4)cc23)c1	–	–
1 (≈ 2.34 µM)	0.021 (≈ 0.0492 µM)	COc1cccc(Nc2ncnc3ccc(NC(=S)Nc4cccc(C#N)c4)cc23)c1	453	–
10 (≈ 22.1 µM)	–	COc1cccc(Nc2ncnc3ccc(NC(=S)Nc4cccc5ccccc45)cc23)c1	–	–
2 (≈ 4.98 µM)	0.258 (≈ 0.643 µM)	COc1cccc(Nc2ncnc3ccc(NC(=S)Nc4ccccc4)cc23)c1	38.7	–
2 (≈ 4.31 µM)	0.443 (≈ 0.954 µM)	N#Cc1cccc(NC(=S)Nc2ccc3ncnc(Nc4cccc(C(F)(F)F)c4)c3c2)c1	5.5	–
10 (≈ 21.9 µM)	–	Fc1cccc(NC(=S)Nc2ccc3ncnc(Nc4cccc(C(F)(F)F)c4)c3c2)c1	–	–
1 (≈ 2.38 µM)	0.0267 (≈ 0.0636 µM)	COc1cccc(Nc2ncnc3ccc(NC(=S)Nc4cccc(F)c4)cc23)c1	510.7	–
2 (≈ 4.63 µM)	0.303 (≈ 0.702 µM)	COc1ccc(Nc2ncnc3ccc(NC(=S)Nc4ccccc4)cc23)cc1OC	90	–
> 10	–	COc1ccc(Nc2ncnc3ccc(NC(=S)Nc4cccc(C#N)c4)cc23)cc1	–	–
10 (≈ 24.6 µM)	–	S=C(Nc1ccccc1)Nc1ccc2ncnc(Nc3cccc(Cl)c3)c2c1	–	–
